Data published in publication PMC4404408 (Journal of acquired immune deficiency syndromes (1999), 2014).
“And” between values parts separate entries of the source, which are not always exact repeats. Equal entries are not always repeated. Where two headings read alike, the source gives them in different places.

How the values were obtained:
[1] = Phase I open-label drug interaction PK study, arm A; settings: for Cmax: in vivo
[2] = human, in vivo
[3] = Fasting lipid profile, calculated LDL-C; format: in vivo, healthy adult HIV-1 seronegative volunteers
Outline: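 Healthy HIV-seronegative volunteers aged 18–60 (BMI 18–25, ≥50 kg) took pitavastatin with observed dosing on day 4. They then took EFV 600 mg (arm A, night) or DRV/ritonavir 800/100 mg (arm B, morning) on days 5–14, plus pitavastatin 2 mg on days 15–18. Fasting serum total cholesterol, triglycerides and HDL were measured enzymatically on days 0, 4, 14 and 18, and LDL-C was calculated by the Friedewald equation.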

[4] = cited from earlier work
[5] = Phase I open-label drug interaction PK study, arm B
[6] = human, in vivo; remark: listed apart in the source
[7] = pitavastatin 4 mg daily with DRV/r 800/100 mg, healthy volunteers
[8] = pitavastatin 4 mg once daily and lopinavir/r 400/100 mg twice a day, healthy volunteers
[9] = coadministered with pitavastatin vs DRV/r alone, nonsignificant

With O=C1Nc2ccc(Cl)cc2[C@@](C#CC2CC2)(C(F)(F)F)O1 [EFV, efavirenz] the “EFV AUC0-τ, geometric mean” value ([1]; EFV 600 mg with pitavastatin 2 mg, day 18, N=14) was 44400 ng·h/mL, the “EFV Tmax, median (IQR)” value ([1]; EFV only, day 14, N=14) was 2.0 (0.9 to 3.0) h and the Cmax ([1]; human) was 3720 ng/mL. It also gave a Cmax ([1]; human, 600 mg) of 4150 ng/mL, an AUC ([1]; human, plasma, oral, 600 mg) of 49500 ng·h/mL and a Tmax ([1]; human, plasma, oral, EFV Tmax, median (IQR), EFV with pitavastatin, day 18, N=14) of 1.5 h. The “EFV AUC0-τ geometric mean ratio (90% CI)” value [2] was 0.90 (0.75 to 1.06) and the “EFV mean plasma concentrations, alone vs coadministered” value [2] was “remained similar throughout the entire 24-hour PK period”.
In the case of O=C(O)C[C@H](O)C[C@H](O)/C=C/c1c(C2CC2)nc2ccccc2c1-c1ccc(F)cc1 [Pitavastatin, pitavastatin], the “Change in mean LDL” value ([3]; day 0-4, pitavastatin only, arms A and B) is given as “decreased”, the “Change in mean LDL” value ([3]; day 14 to day 18, pitavastatin and either EFV or DRV/r) is given as “decreased” and the “Increase in pitavastatin AUC” value ([4]; combined with ritonavir-boosted atazanavir) is given as 31%. For the same compound, the “Safety of concomitant administration” value ([4]; lopinavir/ritonavir in combination with pitavastatin) was “safe and well tolerated”, the “Change in pitavastatin Cmax” value [4, 7] was “minimal or no change” and the “Reduction in pitavastatin AUC0-τ” value [4, 7] was 26%. For the same compound, the “Change of pitavastatin Cmax” value [4, 8] was “unaffected”, the “Reduction of pitavastatin AUC” value [4, 8] was ~ 20% and the “Pitavastatin Tmax, median (IQR)” value [2] was 2.0 (0.9 to 3.0) h. The “Pitavastatin mean plasma concentrations, alone vs coadministered” value ([5]; with DRV/r, 24-hour PK period, Fig. 3A) was “similar”.
For O=C1C[C@H](O)C[C@@H](/C=C/c2c(C3CC3)nc3ccccc3c2-c2ccc(F)cc2)O1 [pitavastatin lactone], the “Pitavastatin lactone median Tmax” value [6] was 2.0 h.
With CC(C)CN(C[C@@H](O)[C@H](Cc1ccccc1)NC(=O)O[C@H]1CO[C@H]2OCC[C@H]21)S(=O)(=O)c1ccc(N)cc1 [DRV, darunavir] the “Increase in DRV mean AUC0-τ” value [5, 9] was 8% and < 10%, the “Increase in DRV mean Cmax” value [5, 9] was 3% and < 10% and the “DRV mean plasma concentrations, alone vs coadministered” value ([5]; with pitavastatin, Fig. 3B) was “remained similar”.
In the case of CC[C@H](C)C(=O)O[C@H]1C[C@H](O)C=C2C=C[C@H](C)[C@H](CC[C@@H](O)C[C@@H](O)CC(=O)O)[C@H]21 [pravastatin], the “Decrease of statin AUC by EFV” value ([4]; coadministered with EFV) is given as 40%, the “Increase of pravastatin AUC” value ([4]; coadministration with lopinavir/ritonavir) is given as 33% and the “Reduction of pravastatin exposure” value ([4]; combined with nelfinavir or saquinavir) is given as “about 50%”. For the same compound, the “Increase of pravastatin AUC” value ([4]; in the presence of DRV/r) was 81%.
